Experimental data taken from the EternaBench riboswitch data.

Tested on: MS2 coat protein
Assay: apparent Kd, MS2 coat protein; higher = weaker binding; RNA-MaP array; FMN 200 µM where present
Outline: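 The apparent Kd comes from binding curves fitted cluster by cluster, filtered, and summarised as a median. Those curves followed SNAP-549-labelled MS2 coat protein from 0.7 or 1.5 nM, doubling to 3 µM, on Illumina sequencing-chip clusters where stalled E. coli RNA polymerase had transcribed the designs, without and then with constant ligand. The buffer was 100 mM Tris-HCl pH 7.5, 80 mM KCl, 4 mM MgCl2, BSA, DTT, yeast tRNA and Tween-20, and green signal was normalised to red-channel RNA signal and control-cluster median Fmax.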

[1] = designed as: OFF switch for flavin mononucleotide, no ligand
[2] = ligand present: flavin mononucleotide, designed as: OFF switch for flavin mononucleotide
[3] = designed as: ON switch for flavin mononucleotide, no ligand
[4] = ligand present: flavin mononucleotide, designed as: ON switch for flavin mononucleotide

| Sequence | apparent Kd [1] [nM] | apparent Kd [2] [nM] | apparent Kd [3] [nM] | apparent Kd [4] [nM] |
| --- | --- | --- | --- | --- |
| ACUAAGAGAGGAUAUACUAACAAACCUCAAACAUACAUCAAACAUGAGGAUCACCCAUGUAGAAGGCUCAAACU | 30.5 | 31.6 |  |  |
| UUGAGGCACCAGAAGGACAUGAGGAUCACCCAUGUAGGAUAUGGGCAAGCCGACGUGCGCAGAUUGCUUAGUUGGGUAUCUUCU |  |  | 43.2 | 10.4 |
| UAUGUGUCAGGAUAUUAGUAGUGUGUGGAUACAUAUAUUGCUGAGAAGGGACAUGAGGAUCACCCAUGUACCUU | 16.2 | 17.5 |  |  |
| GUAGCAUUGUGAGGAUAUCCAUAUCCGAAAGGGACAUGAGGAUCACCCAUGUCGCGAAAGCGGUGGGAGAAGGCACUAUGCUAC |  |  | 4.31 | 4.03 |
| AAUAACAGAGGAUAUACUGUUUUAUGUGUUUAUUGUUUUAAACAUGAGGAUCACCCAUGUAGAAGGCUGAAUGA | 43.8 | 41.9 |  |  |
| UGGUCCUGAGGAUAUGCACCUCAAGUUAUCGUUCACCAUGCACAUGAGGAUCACCCAUGUAGAAGGUAGGAUCG | 18.8 | 16.6 |  |  |
| GGGCUGUCAGGAUAUGGGCUCGGGCUCGAAAGGGCUCGGGCUCAGAAGGGACAUGAGGAUCACCCAUGUGGCUC | 43.8 | 58 |  |  |
| CCGGAGACGGGUAGCCUGACAUGAGGAUCACCCAUGUGAUCCUAGGAUAUGGAUCCUAAUUGGAUCCAGAAGGAGGUUGGCUAC |  |  | 1210 | 392 |
| AUAUAUAUAUCAGGAUAUGGACAGGCCUGUUCGUAUUAAGACAGUAACAUGAGGAUCACCCAUGUCCAGAAGGGAUAUAUAUAU | 83.9 | 50 |  |  |
| GGUUGACAAAGUCAACCUUAACGAACAUGAGGAUCACCCAUGUAGGAUAUGCUACUCAAAGAGUAGCAGAAGGACAUGUGCCUU | 33 | 278 |  |  |
| UGUCAUAUAUAGAAGGGUAGUAGGGAUUUACAUGAGGAUCACCCAUGUAUUAUAGGAUAUGUGUAUAGUUUUUAUUCAAGUAUA | 28.7 | 17.9 |  |  |
| UCUGUUGAAGGAUAUGCGUAAUGAGUUACGGCUCGAGGUCUACAUGAGGAUCACCCAUGUAGAAGGUCAUCAGA | 16.4 | 15.9 |  |  |
| CAUAUACAUGAGGAUCACCCAUGUUAGGAUAUGUUUUAACCGCGCGCAGGGUUAGUUGGCAGAAGGGAUCUGGG | 31.4 | 39 |  |  |
| GGAUAGGACAGAGGAUAUACGUGCUAGAGAUACUAGCAGAAUUUCCUCACAUGAGGAUCACCCAUGUAGAAGGCUGUCCUAUCG | 12.2 | 216 |  |  |
| AGUGUCAUCGAGAAGGCCUCAACAUGAGGAUCACCCAUGUUGCAAAAUGGGAGGAUAUCGCGCGAAAAGCUACGUUUCGUAGCA |  |  | 28.9 | 11.6 |
| AUAAUGAGAGGAUAUACAUGAGGAUCACCCAUGUAAUUAACACGGCGAGCUCCAAUACGUAGAAGGCUCAUUUA | 49.2 | 35 |  |  |
| AGCUAGUCAGGAUAUACGAACACCUCAAAAGAGGUGAAGGGACAUGAGGAUCACCCAUGUAGAAGGGACUAGCA | 33.1 | 112 |  |  |
| AUACUCAUGUAAGGAUAUGCAGCCGAAACGGCUGCAGAAGGUACUAUAAUACAUGAGGAUCACCCAUGUCGAAAUAAAAUAGUU |  |  | 201 | 47.9 |

| Sequence | apparent Kd [1] [nM] | apparent Kd [2] [nM] | apparent Kd [3] [nM] | apparent Kd [4] [nM] |
| --- | --- | --- | --- | --- |
| CUGUUAUAUGAAGGAUAUACUUAACAUGAGGAUCACCCAUGUGGUGUUGUGAGUGAGUGAGUUUAGUAGAAGGUCAAUUCUUUU | 207 | 221 |  |  |
| ACAUGAGGAUGAGGAUAUUCAUACAUGAGGAUAGAAGAAGGCAUACAUGAGGAUCACCCAUGUAUACACAUGAGGAUCCCUUAU | 81.1 | 156 |  |  |
| CGCAACAUACAGAAGGAGUAAAUUAGAAGUGUACUAGGAUAUGUUUACAUGAGGAUCACCCAUGUCGAUUGGGUUUUAGUUGCG | 489 | 251 |  |  |
| GUGGCCCAGGCACAGGAUAUGUUUCUCGUAACAUGAGGAUCACCCAUGUGCCUAUGAGAUUUUUUGCAGAAGGGUGCACGCCACG |  |  | 229 | 18.1 |
| CAGUACUGAGGAUAUACAUGAGGAUCACCCAUGUGCCUUAGCUAGGAUACUAGCAUUAGUAGAAGGCAGUACUG | 14.1 | 158 |  |  |
| UUUUUAUUUAUAGGAUAUGGAAACAUGAGGAUCACCCAUGUAUGAUAAGAUAAAUUAUGAUAUAGCCAGAAGGAUAUUAUUUUU |  |  | 28.5 | 35.9 |
| AAAACAUGAGGAUCACCCAUGUAAUGAUCGGUUGAUGAAAGUGAGGAUAUACAAAAUUUUAUGGAGUAGAAGGCACUGGGUUCA |  |  | 31.4 | 31.9 |
| UGCGUGGUCACAGGAUAUGCAAGAUAAACUUUAGCAGAAGGGUGAUCAAUUAGCUCAAUACCACAUGAGGAUCACCCAUGUCUA |  |  | 62.9 | 314 |
| ACAUGAGGAUCACCCAUGUGAAACCAAUGGCUGACUUUGAGCUAGGAUAUUUGUGCAUAUCAAACAAAGAAGGAGCAUUACUGG | 41.1 | 37.9 |  |  |
| GUUUCACAUGAGGAUCACCCAUGUGAGGAUAUAGAUUUGUUAGUGGUGAUUGGUGGAUUUAGAAGGCGCGUGAU | 81.3 | 66.2 |  |  |
| GUAGCUAUCGGAGGAUAUCCUCAGCGGAAACGCACAUGAGGAUCACCCAUGUAAAUAAAUAAUUUGGAGAAGGCCGAUAGCUAC |  |  | 292 | 18.6 |
| ACAUGAGGAUCACCCAUGUGAGGAUCUCCCAUGUUAUAUUUCAGAAGGCUCGUGUGUUUGAUGAGAGAGGAUAUGGAAUAUACG | 73.7 | 49.7 |  |  |
| GAAUAUUCGUUGUACAUGAGGAUCACCCAUGUGUCUUUACAUGAGGAUAUGGAUUCUAAUUGGAUCCAGAAGGCAUGAAUAUUC |  |  | 154 | 53.1 |
| CCUUUGCUAUAUACAUGAGGAUCACCCAUGUCCACUGACAGACAGGAUAUCCUUAGAAACUAGCAGGAGAAGGGUCAGUCAUAC |  |  | 263 | 328 |
| CCUCAGUAAGGAUAUCAGCUUAUAAAGUUGGUAAUGAGAGCUGAGAAGGUACAUGAGGAUCACCCAUGUUAGUU | 21.4 | 66.3 |  |  |
| UUUUAACAUGAGGAUCACCCAUGUGAGGAUAUCGAAAUUUAUAUUAAUAUUUAUUAUACGAGAAGGCACAUUUU | 73.6 | 97 |  |  |
| AUUACAAUUUUAUACAUGAGGAUCACCCAUGUUAUAAGUCAUGAGGAUAUGGUAUUGUAGUUAUUCCAGAAGGCAUUUAGCUAA |  |  | 8.75 | 7.64 |
| CAGUACUGAGGAUAUACAUGAGGAUCACCCAUGUGGUUAAGCUAGGAAACUAGCAAAUGUAGAAGGCAGUACUG | 240 | 85.1 |  |  |
